In publication PMC5259643 (Journal of Veterinary Internal Medicine, 2017):
Read-outs that look alike come from different tables or passages of the source.

Experiments:
[1] = Echocardiography, blood pressure and heart rate before and after sedation; type: in vivo, cats; details: ten minutes after sedation
[2] = system: Capillaria aerophila; assay: Anthelmintic treatment of feline lungworm infection; type: in vivo, cats; details: single administration, one cat
[3] = system: Troglostrongylus brevior; assay: as above; type: in vivo, cats; details: single administration; moxidectin n = 2, emodepside n = 1
[4] = system: T. brevior/A. abstrusus; assay: Anthelmintic treatment of feline lungworm infection; type: in vivo, cats; details: five of six cats
Outline: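 Cats with natural Troglostrongylus brevior/Aelurostrongylus abstrusus co-infection were treated with one of: single topical emodepside (n = 1), single oral milbemycin oxime (n = 2), or moxidectin given two (n = 2) or three (n = 1) times. Clinical course and time to recovery were followed.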

[5] = Management of Addisonian crisis; type: in vivo, dogs; details: for outcome: HSS CRI 0.3 to 0.625 mg/kg/h (n = 7), dexamethasone IV 0.05 to 0.3 mg/kg (n = 8)
[6] = biological target: T1, serum angiotensin‐converting enzyme (ACE) (Canis lupus familiaris, UniProt A0A8I3S3I6); assay: Serum ACE activity after benazepril with or without pimobendan; type: in vivo, dogs; details: for serum ACE activity versus baseline: days 1 and 15
T1 sequence (A0A8I3S3I6 31-1241): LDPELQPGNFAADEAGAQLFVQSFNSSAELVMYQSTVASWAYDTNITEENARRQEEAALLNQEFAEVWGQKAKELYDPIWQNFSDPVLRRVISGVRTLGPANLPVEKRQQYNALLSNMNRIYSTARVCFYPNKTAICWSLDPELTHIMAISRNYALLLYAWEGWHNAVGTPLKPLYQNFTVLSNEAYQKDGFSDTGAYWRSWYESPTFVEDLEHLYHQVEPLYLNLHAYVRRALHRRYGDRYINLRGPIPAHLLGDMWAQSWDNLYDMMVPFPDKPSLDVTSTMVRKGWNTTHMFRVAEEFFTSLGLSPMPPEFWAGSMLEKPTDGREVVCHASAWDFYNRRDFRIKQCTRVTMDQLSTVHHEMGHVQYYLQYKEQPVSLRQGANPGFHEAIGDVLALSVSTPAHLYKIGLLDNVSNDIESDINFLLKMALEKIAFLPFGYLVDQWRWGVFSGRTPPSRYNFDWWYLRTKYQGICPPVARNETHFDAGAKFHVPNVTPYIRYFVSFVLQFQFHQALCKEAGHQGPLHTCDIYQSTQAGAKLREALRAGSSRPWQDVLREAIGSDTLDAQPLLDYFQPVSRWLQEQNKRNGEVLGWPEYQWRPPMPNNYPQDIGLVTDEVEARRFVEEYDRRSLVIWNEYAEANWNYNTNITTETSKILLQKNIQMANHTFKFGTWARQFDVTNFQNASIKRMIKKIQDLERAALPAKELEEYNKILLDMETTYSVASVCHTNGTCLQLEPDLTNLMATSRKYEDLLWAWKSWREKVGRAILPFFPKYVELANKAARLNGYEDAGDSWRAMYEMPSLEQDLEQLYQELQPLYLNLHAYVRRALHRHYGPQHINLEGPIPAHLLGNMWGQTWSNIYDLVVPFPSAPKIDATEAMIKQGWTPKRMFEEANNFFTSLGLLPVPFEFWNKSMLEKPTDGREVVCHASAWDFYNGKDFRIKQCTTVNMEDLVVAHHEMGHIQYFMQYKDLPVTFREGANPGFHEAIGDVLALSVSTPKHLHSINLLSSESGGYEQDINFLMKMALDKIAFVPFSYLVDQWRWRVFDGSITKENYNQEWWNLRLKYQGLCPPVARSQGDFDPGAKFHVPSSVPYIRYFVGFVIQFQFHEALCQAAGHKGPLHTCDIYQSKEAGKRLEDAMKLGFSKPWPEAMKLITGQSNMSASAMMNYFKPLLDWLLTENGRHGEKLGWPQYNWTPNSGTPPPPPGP
Outline: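 In a prospective, randomised, parallel-group design, 48 healthy beagles were split into four groups: placebo twice daily; benazepril 0.5 mg/kg once each morning; benazepril 0.25 mg/kg twice daily; or benazepril 0.25 mg/kg plus pimobendan 0.125 mg/kg, both twice daily. Dosing was oral for 15 days. Serum ACE was assayed radio-enzymatically at baseline, at 12 post-dose times on day 1, and on day 15 (steady state).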

[7] = system: Aelurostrongylus abstrusus; Angiostrongylus vasorum; assay: Lungworm infection in cats and dogs in Rome treated with fenbendazole; type: in vivo
Outline: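 Animals were diagnosed by faecal testing, BAL, lung cytology or post mortem. All received fenbendazole 50 mg/kg for 3 weeks, with further therapy according to clinical status; outcome was recorded.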

[8] = biological target: Steroidogenic factor‐1 (SF‐1) (Canis lupus familiaris, UniProt A0A5K7W231); assay: Cortisol and mRNA in normal canine primary adrenocortical cell suspensions; type: cell-based, dogs; details: 10^‐8 to 10^‐5 M
Sequence of Steroidogenic factor‐1 (SF‐1) (A0A5K7W231 1-461): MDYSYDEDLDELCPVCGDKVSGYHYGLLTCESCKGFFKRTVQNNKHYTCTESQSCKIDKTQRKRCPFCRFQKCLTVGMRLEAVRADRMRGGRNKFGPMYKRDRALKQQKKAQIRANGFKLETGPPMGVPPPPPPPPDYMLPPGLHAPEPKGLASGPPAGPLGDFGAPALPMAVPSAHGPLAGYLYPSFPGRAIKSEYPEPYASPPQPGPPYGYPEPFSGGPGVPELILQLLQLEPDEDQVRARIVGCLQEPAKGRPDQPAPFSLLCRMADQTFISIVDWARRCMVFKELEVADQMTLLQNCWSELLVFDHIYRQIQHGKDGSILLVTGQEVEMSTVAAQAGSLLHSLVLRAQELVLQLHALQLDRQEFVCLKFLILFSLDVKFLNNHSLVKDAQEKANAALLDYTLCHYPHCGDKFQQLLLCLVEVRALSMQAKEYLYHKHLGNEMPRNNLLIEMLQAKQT
Outline: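 Primary adrenocortical cells from normal canine adrenals were cultured as suspensions, with synthetic ACTH added to mimic hypercortisolism. Cells were exposed to SF-1 inverse agonists, with a DMSO vehicle control. Cortisol was measured in the culture media. RT-qPCR gave relative mRNA expression of steroidogenic enzymes, SF-1 and MC2R.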

[9] = Cortisol monitoring in dogs with hyperadrenocorticism on trilostane; type: in vivo
Outline: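 Multicentre open-label prospective study in dogs with hyperadrenocorticism on trilostane. Serum cortisol was measured pre-trilostane, 3 h post-trilostane, and 1 h post-ACTH stimulation.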

[10] = dogs with HAC; ref other studies; cited from earlier work
[11] = Hypothyroidism after low‐dose radioiodine in hyperthyroid cats; type: in vivo; details: 30 hypothyroid cats supplemented
Outline: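 Hyperthyroid cats successfully treated with low-dose 131I (n = 569) had serum T4 and TSH measured at 1, 3, 6, 12 and ≥18 months after treatment. Cats that developed high TSH were classed as overtly hypothyroid if T4 was low, or subclinically hypothyroid if T4 was normal.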

[12] = Oral torasemide in cats with CHF; type: in vivo
Outline: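 Cats with CHF, previously on furosemide (median 6 mg/kg/24 h), were switched to oral torasemide. The median starting dose was 0.5 mg/kg/24 h (range 0.1–0.75), given once daily or split twice daily. Renal values and potassium were rechecked at follow-up.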

[13] = Sedation of dogs with stage B2 MMVD; type: in vivo
[14] = system: feline liver organoids; assay: Lipid accumulation in liver organoids exposed to free fatty acids; type: cell-based, cats; details: LD540, flow cytometry
Outline: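 Feline liver organoids were incubated with vehicle or free fatty acids and stained with the lipophilic dye LD540. Fluorescence was quantified by flow cytometry. β-oxidation of excess fatty acids was probed with a CPT-1 inhibitor and with L-carnitine supplementation.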

[15] = Laryngoscopy with doxapram stimulation in dogs with brachycephalic syndrome; type: in vivo
[16] = Simvastatin in dogs with hyperlipidemia; type: in vivo; details: three months; n = 5; range 181–399
[17] = system: Leishmania infantum; assay: Randomized allopurinol‐controlled trial in dogs with clinical leishmaniosis; type: in vivo; details: bone marrow; with MGA
[18] = Transcutaneous ICG plasma disappearance rate; type: in vivo, dogs
Outline: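 Healthy dogs received indocyanine green 0.5 mg/kg IV daily on three days. The plasma disappearance rate was read transcutaneously with a monitor probe, and the intrasubject coefficient of variation was calculated from the daily values.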

[19] = ref previously reported data; cited from earlier work
[20] = system: E.Coli; assay: Cat with E.coli associated granulomatous colitis; type: in vivo
[21] = system: bacteria isolated from urinary cultures; assay: Urine culture sensitivity in dogs with DM and/or HAC; type: cell-based

In the case of dexmedetomidine and buprenorphine, the “IVSd, IVSs, LVPWd, LVPWs, Ao, La/Ao, pulmonic acceleration time” value [1] is reported as “did not differ pre‐ and post‐sedation”, the “LVIDd, LVIDs, RVIDd, LA, pulmonic deceleration time, SBP, DBP, MAP” value ([1]; 50 cats, P ≤ 0.022) is reported as “increased after sedation” and the “Vmax Ao, Vmax A pulm, FS, AT/DT and HR” value ([1]; P < 0.0001) is reported as “decreased after sedation”.
With eprinomectin the outcome [2] was “healthy after two weeks”.
With `CO/N=C1\C[C@]2(C[C@@H]3C[C@@H](C/C=C(\C)C[C@@H](C)/C=C/C=C4\CO[C@@H]5[C@H](O)C(C)=C[C@@H](C(=O)O3)[C@]45O)O2)O[C@H](/C(C)=C/C(C)C)[C@H]1C` [moxidectin] the time to recovery [3] was 14 to 42 days and the “time to being healthy” value [4] was 14 to 42 days.
With `C[C@@H]1C[C@H]2[C@@H]3CCC4=CC(=O)C=C[C@]4(C)[C@@]3(F)[C@@H](O)C[C@]2(C)[C@@]1(O)C(=O)CO` [dexamethasone] the outcome [5] was “all patients surviving to discharge”.
In the case of `CCOC(=O)[C@H](CCc1ccccc1)N[C@H]1CCc2ccccc2N(CC(=O)O)C1=O` [benazepril], the “serum ACE activity versus baseline” value ([6]; group B, 0.5 mg/kg once daily PO) is reported as “significant reductions in serum ACE activity compared to baseline”, the “serum ACE activity versus baseline” value ([6]; group C, 0.25 mg/kg twice daily PO) is reported as “significant reductions in serum ACE activity compared to baseline” and the “0.25 mg/kg twice daily compared to 0.5 mg/kg once daily” value ([6]; non‐inferiority shown) is reported as “equivalent inhibition of serum ACE activity”.
With `COC(=O)Nc1nc2ccc(Sc3ccccc3)cc2[nH]1` [fenbendazole] the outcome in dogs ([7]; 50 mg/kg for 3 weeks plus other therapy, 21 dogs) was “Five dogs died; the others recovered” and the outcome in cats ([7]; 50 mg/kg for 3 weeks, 20 cats) was “fully recovered”.
In the case of `CCOC(=O)C(C)Oc1cccc2c(=O)n(CC(=O)Nc3ccc4c(c3)OCCO4)ccc12` (stereo not drawn) [IsoqA], the “effect on cortisol production” value [8] is reported as “no significant effect on cortisol production”.
With `C[C@]12CC[C@H]3[C@@H](CC[C@@]45O[C@@H]4C(O)=C(C#N)C[C@]35C)[C@@H]1CC[C@@H]2O` [trilostane] the “median cortisol pre‐trilostane” value ([9]; 21 dogs, 45 pairs on same dose) was 114.0 nmol/L, the “median cortisol 1 hour post‐ACTH stimulation” value ([9]; dog, in vivo) was 110.0 nmol/L and the “median cortisol 3 hours post‐trilostane” value ([9]; significantly lower than the other two) was 53.5 nmol/L. The mean survival time [10] was 1051 ± 78 days.
With `N[C@@H](Cc1cc(I)c(Oc2cc(I)c(O)c(I)c2)c(I)c1)C(=O)O` [Levothyroxine] the “serum TSH and creatinine” value [11] was “significantly decreased both serum TSH and creatinine concentrations”.
In the case of `Cc1cccc(Nc2ccncc2S(=O)(=O)NC(=O)NC(C)C)c1` [torasemide], the “main adverse clinical effect” value ([12]; in vivo) is reported as “worsening azotaemia”, the tolerability ([12]; in vivo) is reported as “tolerated by this population of cats with CHF” and the “median survival time after commencing torasemide” value ([12]; range 7–177 d, 11 cats) is reported as 48 days.
For `Cc1cccc(C(C)c2cnc[nH]2)c1C` (stereo not drawn) [M group, medetomidine], the “regurgitant jet area (ARJ/LAA)” value ([13]; T1, 30 minutes after medetomidine, n = 8 per group) was “significantly decreased”, the “body weight‐indexed LVIDs” value ([13]; T1, P < 0.05) was “increased” and the shortening fraction ([13]; T1, P < 0.05) was “decreased”.
In the case of `C[N+](C)(C)C[C@H](O)CC(=O)[O-]` [L‐carnitine], the “lipid accumulation under excess FFA” value [14] is reported as “attenuated”.
With `CCN1CC(CCN2CCOCC2)C(c2ccccc2)(c2ccccc2)C1=O.Cl` (stereo not drawn) [Dxp, doxapram hydrochloride] the “mean degree of laryngeal collapse (0 to 3)” value ([15]; after 1.1 mg/kg IV, before 1.64 [0–3], P < 0.001, 26 dogs) was 1.07 [0–3] and the laryngeal abduction ([15]; after injection) was “significant abduction of laryngeal cartilages could be observed in all dogs”.
Work on `CCC(C)(C)C(=O)O[C@H]1C[C@@H](C)C=C2C=C[C@H](C)[C@H](CC[C@@H]3C[C@@H](O)CC(=O)O3)[C@H]21` [simvastatin] yielded a plasma cholesterol [16] of 298 ± 109.9.
With `Oc1ncnc2[nH]ncc12` [allopurinol] the “parasite load by RT‐QPCR” value [17] was “significantly reduced parasite load”.
In the case of `CC1(C)C(/C=C/C=C/C=C/C=C2\N(CCCCS(=O)(=O)O)c3ccc4ccccc4c3C2(C)C)=[N+](CCCCS(=O)(=O)[O-])c2ccc3ccccc3c21` [ICG, Indocyanine green], the “mean ICG‐PDR” value ([18]; day one, 0.5 mg/kg IV, six healthy Beagles, transcutaneous) is reported as 7.8 ± 3.4 %/min, the “mean ICG‐PDR” value ([18]; day three) is reported as 7.9 ± 2.6 %/min and the “mean ICG‐PDR” value ([18]; day two) is reported as 8.8 ± 3.7 %/min. The “highest individual %CV” value ([18]; dog, in vivo) was 52.5%, the “mean intrasubject %CV of ICG‐PDR” value ([18]; three consecutive days) was 35.9 ± 16.8% and the “mean ICG‐PDR” value [19] was 7.79 ± 3.3 %/min.
With `CCN1CCN(c2cc3c(cc2F)c(=O)c(C(=O)O)cn3C2CC2)CC1` [enrofloxacin] the clinical response ([20]; 5 mg/kg SID for 6 weeks, one cat) was “complete resolution of clinical signs”, the remission sustained ([20]; to date) was 4 months and the bacterial resistance [21] was 38%.
In the case of `Clc1ccc(C(c2ccccc2Cl)C(Cl)Cl)cc1` (stereo not drawn) [mitotane], the mean survival time [10] is given as 985 ± 57 days.
With `CCOC(=O)[C@@]1(CCCCCCOc2ccc(Cl)cc2)CO1` [etomoxir] the “lipid accumulation under excess FFA” value [14] was “enhanced”.
With `C[C@]12CCC(=O)C=C1CC[C@@H]1[C@@H]2[C@@H](O)C[C@@]2(C)[C@H]1CC[C@]2(O)C(=O)COC(=O)CCC(=O)O` [HSS, hydrocortisone sodium succinate] the outcome [5] was “all patients surviving to discharge” and the “median time for Na+ concentration to normalise” value ([5]; group A (HSS) versus group B (dexamethasone), P = 0.0424) was “significantly shorter in group A compared to group B”.
